The target in assay [1] is T1, Adrenergic receptor alpha-2 (Rattus norvegicus, UniProt P22086+P19328+P22909).
T1 sequence (P22086 whole entry): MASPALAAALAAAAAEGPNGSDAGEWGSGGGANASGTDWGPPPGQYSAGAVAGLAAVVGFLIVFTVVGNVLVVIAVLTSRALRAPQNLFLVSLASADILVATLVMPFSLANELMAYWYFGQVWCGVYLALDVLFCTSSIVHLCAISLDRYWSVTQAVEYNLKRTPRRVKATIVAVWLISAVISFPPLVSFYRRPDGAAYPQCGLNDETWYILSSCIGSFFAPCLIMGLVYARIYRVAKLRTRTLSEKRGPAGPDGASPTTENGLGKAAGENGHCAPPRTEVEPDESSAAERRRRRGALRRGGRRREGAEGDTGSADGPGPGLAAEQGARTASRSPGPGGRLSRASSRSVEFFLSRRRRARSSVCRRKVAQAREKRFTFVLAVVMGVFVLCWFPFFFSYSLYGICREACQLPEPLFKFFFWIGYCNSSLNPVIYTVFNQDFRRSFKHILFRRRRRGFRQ
T1 sequence (P19328 whole entry): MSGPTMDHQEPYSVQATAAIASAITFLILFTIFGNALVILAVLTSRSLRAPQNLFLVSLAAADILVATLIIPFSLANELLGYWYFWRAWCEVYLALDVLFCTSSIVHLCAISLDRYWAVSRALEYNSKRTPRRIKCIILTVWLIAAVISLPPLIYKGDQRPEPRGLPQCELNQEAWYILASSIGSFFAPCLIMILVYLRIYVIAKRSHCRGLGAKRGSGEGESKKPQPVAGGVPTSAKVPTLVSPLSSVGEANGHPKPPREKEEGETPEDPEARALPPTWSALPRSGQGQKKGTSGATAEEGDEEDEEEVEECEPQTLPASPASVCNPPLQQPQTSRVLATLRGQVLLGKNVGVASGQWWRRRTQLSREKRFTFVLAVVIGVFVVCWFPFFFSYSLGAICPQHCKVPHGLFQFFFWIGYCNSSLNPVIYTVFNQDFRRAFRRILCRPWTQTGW
T1 sequence (P22909 whole entry): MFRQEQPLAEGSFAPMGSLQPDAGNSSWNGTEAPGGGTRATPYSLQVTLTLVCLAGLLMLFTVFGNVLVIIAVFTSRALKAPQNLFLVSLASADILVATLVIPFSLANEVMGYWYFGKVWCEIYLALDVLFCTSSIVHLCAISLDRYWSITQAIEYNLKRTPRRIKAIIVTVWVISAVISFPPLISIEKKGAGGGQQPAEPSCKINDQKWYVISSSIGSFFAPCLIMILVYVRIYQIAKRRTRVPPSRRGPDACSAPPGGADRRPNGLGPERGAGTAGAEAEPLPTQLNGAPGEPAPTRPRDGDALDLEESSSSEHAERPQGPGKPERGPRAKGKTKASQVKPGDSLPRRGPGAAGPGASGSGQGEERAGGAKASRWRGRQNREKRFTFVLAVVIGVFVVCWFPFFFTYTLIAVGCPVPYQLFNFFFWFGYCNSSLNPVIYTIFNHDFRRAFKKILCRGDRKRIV
The assay is described as follows: In vitro binding affinity against alpha-2 adrenergic receptor in rat. The essentials:
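Rat cortex synaptic membranes (male Wistar rats, 150-250 g; homogenized in HEPES-sucrose, spun at 1000g then 42000g, pellet washed in 3 mM K phosphate pH 7.5 with 30 min 25 °C preincubation). Displacement of [3H]p-aminoclonidine (0.1 nM), 20 min at 25 °C; filtration, scintillation counting. 8-10 concentrations in triplicate; Ki from single-site fit, nonspecific binding as fitted parameter.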

Assay [2] is filed under the species Mus musculus. The assay is described as follows: Mouse Acetylcholine-induced Abdominal Irritant Test activity (MAIT). The class given is functional. As to conditions: Abdomen. The essentials:
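Male CD-1 mice, 18-24 g, fed ad libitum until testing. Compound or vehicle given orally by gavage; at set intervals afterwards, acetylcholine bromide 5.5 mg/kg i.p. Mice observed in bell jars for a single abdominal response; % antinociception per dose taken from responder counts. ED50 with 95% confidence limits by Litchfield-Wilcoxon probit analysis, including a chi-square test for linearity.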

Assay [3] is filed under the species Mus musculus. The assay is described as follows: Mouse Acetylcholine-induced Abdominal Irritant Test activity(MAIT) of the compound. As to conditions: Abdomen.

The values that follow come from ChEMBL document CHEMBL1132495, “Alpha(2) adrenoceptor agonists as potential analgesic agents. 1. (Imidazolylmethyl)oxazoles and -thiazoles” (J Med Chem, 1999).

For `CCCCc1nc(Cc2c[nH]cn2)c(CCCC)s1`, the Ki (in general, the equilibrium dissociation constant of an inhibitor or competing ligand from its target) in assay [1] stood at 35 nM. Further, the ED50 – broadly, the dose that gives a 50% effect, or the effect in half of the subjects – in assay [2] was over 30 mg/kg. In assay [1], `CCc1nc(Cc2c[nH]cn2)c(C)s1` displayed a Ki of 57 nM. In assay [2], this compound had an ED50 of over 30 mg/kg. Turning to `CC(C)c1nc(Cc2c[nH]cn2)c(C(C)C)s1`, the Ki in assay [1] is recorded as 285 nM. Besides, the ED50 in assay [2] came out at 23.8 mg/kg. Take `CCc1sc(C)nc1Cc1c[nH]cn1`: the Ki in assay [1] stood at 10 nM. Moreover, the 50% effect level in assay [2] (ED50) was put at a dose of 2.3 mg/kg. For `c1nc(Cc2nc3c(s2)CCC3)c[nH]1`, in that order: 28 nM and over 30 mg/kg. For `CCc1cnc(Cc2c[nH]cn2)s1`, in that order: 381 nM and over 30 mg/kg. `CCc1csc(Cc2c[nH]cn2)n1` had a Ki in assay [1] of 36 nM. In addition, the ED50 in assay [2] is over 30 mg/kg.

The compound `Cc1nc(C)c(C(c2ccccc2)c2c[nH]cn2)s1` (centres undefined) displayed a Ki in assay [1] of 269 nM. The same compound registered an ED50 in assay [2] of over 30 mg/kg. As to `CCc1nc(Cc2cn[nH]n2)c(CC)s1`, in assay [1], the Ki was over 1000 nM. The same compound displayed an ED50 in assay [2] of over 30 mg/kg. For `CCc1nc(C(Cc2ccccc2)c2c[nH]cn2)c(CC)s1` (centres undefined), in that order: 37 nM and over 30 mg/kg. For `Cc1nc(Cc2c[nH]cn2)sc1C`, in that order: 11 nM and 1.7 mg/kg. For `CCc1sc(C(F)(F)F)nc1Cc1c[nH]cn1`, in that order: 320 nM and 20.3 mg/kg. Regarding `CCCc1nc(Cc2c[nH]cn2)c(CCC)s1`, in assay [1], the Ki stood at 97 nM. In assay [2], this compound showed an ED50 of 30 mg/kg. For `CCc1nc(Cc2ncc[nH]2)c(CC)s1`, in that order: over 1000 nM and over 30 mg/kg. The compound `Cc1nc(C)c(C(C)c2c[nH]cn2)s1` (centres undefined) registered an inhibition constant Ki in assay [1] of 60 nM. Also, the ED50 in assay [2] was over 30 mg/kg. For `CCc1sc(-c2ccccc2)nc1Cc1c[nH]cn1`, in that order: 13 nM and 15 mg/kg. As to `CCc1nc(CC)c(C(C)c2c[nH]cn2)s1` (centres undefined), the Ki in assay [1] is 97 nM. In assay [2], this compound registered an ED50 of over 30 mg/kg. For `Cc1nc(Cc2c[nH]cn2)c(C)s1`, in that order: 38 nM and over 30 mg/kg. Take `CCc1nc(Cc2[nH]cnc2C)c(CC)s1` [ENTRY 68 A]: in assay [1], the Ki came to 53 nM. `CCc1nc(Cc2c[nH]cn2)c(C(C)C)s1` displayed a Ki in assay [1] of 235 nM. In addition, it took a dose of 25.3 mg/kg to reach the 50% effect level in assay [2] (ED50).

In assay [1], `CCc1nc(Cc2c[nH]cn2)sc1C` showed a Ki of 18 nM. In assay [2], this compound displayed an ED50 of over 30 mg/kg. `Cc1nc(C)c(Cc2c[nH]cn2)s1` returned a Ki in assay [1] of 8 nM. This compound displayed an ED50 in assay [2] of 1 mg/kg. For `CCc1nc(Cc2nc[nH]n2)c(CC)s1`, in that order: over 1000 nM and over 30 mg/kg.

`CCc1sc(C(C)C)nc1Cc1c[nH]cn1`: the Ki in assay [1] was determined as 28 nM. Also, in assay [2], the ED50 worked out at 7.5 mg/kg. For `CC(C)c1nc(Cc2c[nH]cn2)c(C(C)C)o1`, in that order: 714 nM and 6.9 mg/kg. For `c1ccc2sc(Cc3c[nH]cn3)nc2c1`, in that order: 18 nM and over 30 mg/kg. As for `Cc1cccc(C(C)c2c[nH]cn2)c1C` (single isomer, unassigned) [DEXMEDETOMIDINE], in assay [1], the Ki is listed as 0.015 nM. Besides, the ED50 in assay [3] amounted to 0.09 mg/kg. `CCc1nc(CC)c(Cc2c[nH]cn2)s1`: in assay [1], the Ki was found to be 23 nM. This compound also had an ED50 in assay [2] of over 30 mg/kg. For `CCc1nc(Cc2c[nH]cn2)c(CC)o1`, in that order: 58 nM and 2.8 mg/kg. In turn, `CCc1sc(Cc2c[nH]cn2)nc1C` showed a Ki in assay [1] of 18 nM. This compound also gave an ED50 in assay [2] of 2.8 mg/kg. For `CCc1nc(C(C)c2c[nH]cn2)c(CC)s1` (centres undefined), in that order: 407 nM and 16 mg/kg. For `CCc1nc(Cc2c[nH]cn2)sc1CC`, in that order: 86 nM and over 30 mg/kg. For `CCc1nc(Cc2c[nH]cn2)c(CC)s1`, in that order: 17 nM and 1.8 mg/kg. In turn, `Cc1nc(Cc2c[nH]cn2)c(C)o1` returned a Ki in assay [1] of over 1000 nM. The same compound gave an ED50 in assay [2] of over 30 mg/kg. With `c1nc(Cc2nc3c(s2)CCCC3)c[nH]1`, the Ki in assay [1] was determined as 110 nM. The compound also yielded an ED50 in assay [2] of over 30 mg/kg.
